The record followed here is ChEMBL document CHEMBL4513216, “Probing the Open Global Health Chemical Diversity Library for Multistage-Active Starting Points for Next-Generation Antimalarials” (ACS Infect Dis, 2020).

A short description of the data set: Toxicity liver stage against HepG2, at 10uM. Particulars: human, HepG2-A16-CD81EGFP cells; read-out: INHIBITION
The arrangement: test concentration 10 uM, cell line HepG2-A16-CD81EGFP. The data set is classed as cell-based. The gist of the method: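 Uninfected HepG2-A16-CD81EGFP cells, 3 × 10^3 per well, 1536-well, plated on prespotted compound at 10 μM final, parasite-free screening media added to match infected plates; puromycin 10 μM positive, DMSO 0.5% negative; run in parallel with 48 h PbLuc assay at 37 °C, 5% CO2; viability by CellTiter-Glo luminescence, normalized to controls.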
On to `CN(Cc1n[nH]c2c1CCCC2)c1nc2c(c(=O)[nH]1)CCNCC2`, for which the cytotoxicity at 10 µM was -20.1%.
With `Cc1cnn(CCC(=O)N2CCN(C(=O)C(C)C)[C@@H]3CS(=O)(=O)C[C@@H]32)c1`, the cytotoxicity at 10 µM worked out at 2.47%.
The same measure for `CN1CC2(CCCN(Cc3cccc(CCN)c3)C2)OC1=O` (stereo not drawn): 20%; for `O=C(C(c1ccccc1)S(=O)(=O)c1ccccn1)N1CCCC1` (stereo not drawn): 7.27%.
The same measure for `Cc1ccc(SCC2CNc3nc4ccccc4c(=O)n32)c(C)c1` (stereo not drawn): 6.76%.
The figure for `CC(C)C[C@H](NC(=O)N1CCC(Cc2ccccc2)CC1)C(=O)O` is -4.13%; for `CCn1c(CN(C)Cc2csc(C)n2)nc2cc(F)ccc21` it is -47%.
In the case of `CN1C(=O)CCc2cc(NC(=O)C3CC(=O)N(CC4CC4)C3)ccc21` (stereo not drawn), the cytotoxicity at 10 µM is -12.2%.
In the case of `CS(=O)(=O)Cc1nc(CN2CCc3ccccc3CC2)cs1`, the cytotoxicity at 10 µM was -7.73%.
Consider `Cc1nc(C)c(CC(=O)Nc2nnc(C)s2)c(=O)[nH]1`, for which the cytotoxicity at 10 µM is -2.17%.
The figure for `CCN(CC)CCCN1CCC(NC(=O)OC(C)(C)C)CC1` is 5%; for `O=C(c1nc2sccn2c1-c1ncc[nH]1)N1CCCCC1` it is 7.52%.
The same measure for `Cc1ccccc1CN1CCOC(c2nccc(CN(C)C)n2)C1` (stereo not drawn): -9.19%; for `COc1ccc(CCCN2C(=O)O[C@@H]3CN(C4CCOCC4)C[C@@H]32)cc1`: -1.47%; for `Cc1ccc(C(=O)N2C[C@@H]3COC[C@]3(COCc3cccnc3)C2)cn1`: 0.719%.
With `COc1cccc(OCc2cc(C(=O)N3CC(O)C3)n[nH]2)c1`, the cytotoxicity at 10 µM was found to be 2.81%.
Consider `Cc1ccc(Cl)cc1S(=O)(=O)NCc1cnc(N(C)C)n1C`, for which the cytotoxicity at 10 µM was 5.17%.
With `Cc1ccccc1-c1cccc(CN2C[C@H]3C(=O)NC[C@@]3(C(=O)O)C2)c1`, the cytotoxicity at 10 µM is -0.147%.
The figure for `O=C1CO[C@H]2CN(Cc3ccc(F)c(F)c3)C[C@H]2N1` is -2.49%; for `CC(OCC1CC1)C(=O)NCc1cccc(CN2CCN(C)CC2)c1` (stereo not drawn) it is 0.193%.
Regarding `CC(=O)N1CCc2nc(-c3ccc(F)cc3)nc(NC(C)C)c2CC1`, the cytotoxicity at 10 µM was -114%.
The same measure for `CC1(C)[C@H](Cc2cc(CN3CCCCC3)on2)C[C@@H]1NS(C)(=O)=O`: 1.12%; for `Cn1nc2c(cc1=O)CN(Cc1nc3ccccc3c(=O)[nH]1)CC2`: -7.64%; for `Cc1nc(O)cc(CN2C[C@H](NC(=O)C3CCCC3)[C@@H](C3CC3)C2)n1`: -4.7%.
For `CSc1nccc(N2CCC(NCc3ccc4nsnc4c3)CC2)n1`, the cytotoxicity at 10 µM worked out at 28.3%.
The same measure for `CCNC(=O)c1cnc(Sc2nccn2C)c(Cl)c1`: -49.2%; for `O=C(NCc1nnc2n1CCC2)c1cn(-c2ccccc2)nn1`: -2.4%.
For `CN1CCN(C(=O)Cc2ccc(S(=O)(=O)C(F)F)cc2)CC1`, the cytotoxicity at 10 µM turned out to be 12%.
The same measure for `O=C(c1ccccc1)N1CCC[C@]2(C[C@@H](OCc3ccncc3)CO2)C1`: 5.25%; for `CC(C)NC(=O)N1CCC2(CC1)COc1ccccc1S(=O)(=O)N(C)C2`: 7.02%.
The figure for `Cc1ccc(N2CCN(C(=O)C3CN(C)C(=O)N3)CC2=O)cc1` (stereo not drawn) is -2.61%; for `CCS(=O)(=O)N1CC[C@@H]2[C@H](CC1)N(CC(C)C)CCS2(=O)=O` it is 8.4%.
In the case of `c1nc2c(c(-c3ccsc3)n1)CCN(Cc1ccoc1)CC2`, the cytotoxicity at 10 µM was -11.4%.
As for `O=C1CN(C(=O)c2cccc(C(F)(F)F)c2)CC(O)CN1CC1CC1` (stereo not drawn), the cytotoxicity at 10 µM is -4.65%.
The same measure for `c1cn(Cc2nnc(C3CCN(C4CCOCC4)CC3)n2C2CC2)cn1`: 0.442%; for `CC(C)(C)C(=O)NCCC(=O)N1CCC(Nc2cccnn2)CC1`: -4.11%; for `Cn1cnc(-c2nc(C(=O)NC3CC3)c3ccccn23)c1`: -114%.
Turning to `CNC(=O)[C@@]12CCO[C@@H]1CCN(S(=O)(=O)c1ccccc1)C2`, the cytotoxicity at 10 µM is -74.8%.
With `Cc1cn2nc(N3CCCC3Cn3nc(C)nc3C)sc2n1` (stereo not drawn), the cytotoxicity at 10 µM is -14.6%.
On to `O=S(=O)(NC[C@H]1C[C@@H]2CCN1C[C@@H]2CN1CCOCC1)c1ccccc1`, for which the cytotoxicity at 10 µM was 1.82%.
As to `Cc1nnnn1-c1ccc(CC(=O)N2CCOCC(O)C2)cc1` (stereo not drawn), the cytotoxicity at 10 µM is -7.46%.
For `CCn1ncnc1C1CC(=O)NCc2nc3ccccn3c21` (stereo not drawn), the cytotoxicity at 10 µM was -12.2%.
The figure for `O=C(c1ccnnc1)N1C[C@H](OCc2ccccn2)[C@H]2COC[C@H]21` is -7.52%; for `CC(CCCC(C)(C)O)Nc1ccc(-c2nccn2C)nn1` (stereo not drawn) it is 3.96%.
The figure for `CCCc1noc(C2CCCCN2C(=O)C2CCCC2)n1` (stereo not drawn) is -35.8%.
For the molecule `Cc1ccc(N(CCC#N)C(=O)CN2CCCC2c2ccsc2)cc1` (stereo not drawn), the cytotoxicity at 10 µM was -9.01%.
The figure for `Cc1ccc2[nH]c(CN3CC[C@@H](N4CCN(C)CC4)[C@H](O)C3)c(C)c2c1` is -7.34%.
The figure for `Cc1nnc(NC(=O)NCc2ccc(N3CCNC(=O)C3)cc2)s1` is -1.26%; for `O=S(=O)(NCC1COCc2c(-c3ccncc3)nnn2C1)C1CC1` (stereo not drawn) it is -80.9%.
The same measure for `Cc1nc(CN2C(=O)COC3(CCN(Cc4ccsc4)CC3)C2C)cs1` (stereo not drawn): -123%; for `Cc1cc(C(=O)NS(=O)(=O)Cc2ccon2)c(C)o1`: 4.42%.
As for `Cc1cc(C)n(C2CN(CC(O)c3ccc(C(F)(F)F)cc3)C2)n1` (stereo not drawn), the cytotoxicity at 10 µM is -5.94%.
Turning to `COCCS(=O)(=O)NC(C)c1cccc(C)c1C` (stereo not drawn), the cytotoxicity at 10 µM stood at 6.13%.
The figure for `COc1cc(Cl)c(C)cc1-n1nnc(C(=O)O)c1-c1ccncc1` is 4.74%; for `COc1ccccc1OCc1cc(C(=O)N2CCCCCC2CO)n[nH]1` (stereo not drawn) it is -2.48%.
The figure for `O=C(C1CCCC1)N1CCC(c2n[nH]c3nccnc23)CC1` is 0.165%.
The figure for `Cn1cc(CN2CCn3cc(CNC(=O)C4CCC4)nc3C2)cn1` is -6.66%; for `CC(NC(=O)COC1CCCC1)c1nc(-c2ccccc2)c[nH]1` (stereo not drawn) it is 4.24%.
On to `CCCNC(=O)C1CCCN(Cc2ccc(-n3cncn3)c(C)c2)C1` (stereo not drawn), for which the cytotoxicity at 10 µM stood at 8.28%.
On to `CCN(Cc1ccc2c(c1)OCCO2)C(=O)Cn1cccnc1=O`, for which the cytotoxicity at 10 µM was -5.1%.
The same measure for `Cc1cccc(CN2CCC3(CC2)CN(c2cccnc2)C(=O)CO3)n1`: -96.1%; for `Cc1csc(C2(NCCC(=O)N3CCOCC3)CCCC2)n1`: -11.4%; for `COC1CCCN(C(=O)NCC(C)(C)SC)C1` (stereo not drawn): 10.5%.
The same measure for `Nc1ncccc1C(=O)NCc1cccc(Cl)c1`: 20.5%; for `COCCN1C[C@@H]2CN(S(=O)(=O)c3cccs3)C[C@@H]2C1=O`: 0.258%.
The figure for `N#Cc1cccnc1N1CCC(OCCc2ccccc2)CC1` is -11%; for `CC(=O)N1CC2(CCN(c3nccc4ccccc34)CC2)CC1C(=O)O` (stereo not drawn) it is 4.65%.
On to `N#CCCN(CCC#N)C(=O)c1cccc(N2CCNC2=O)c1`, for which the cytotoxicity at 10 µM is -18.7%.
